According to ChEMBL document CHEMBL1138522, “A novel small-molecule inhibitor of the avian influenza H5N1 virus determined through computational screening against the neuraminidase” (J Med Chem, 2009):
The source made the active and inactive calls. The calls are words filed in the database; no cut-off is given here. Residues, ends and D or L forms follow the SMILES beside them. *: point of attachment. Cbz = O=C(OCc1ccccc1)*

Columns and labels:
[1] = Cytotoxicity against primary human blood macrophages after 48 hrs by MTT assay; assay type: cell-based; conditions: macrophage
Method in brief: (§1)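 Primary human blood macrophages or MDCK cells were incubated 48 h with DMSO-dissolved compound; viability by MTT assay. DMSO-treated cells served as solvent controls.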

Influenza A virus [2] = assay: Antiviral activity against influenza A virus H1N1 A/HK/54/98 in MDCK cells assessed as inhibition of viral replication after 48 hrs by hemagglutinination assay; assay type: functional, organism-based
Method in brief: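 H1N1 A/HK/54/98 infected MDCK cells at moi 2 for 30 min, then washed once with PBS. Cells were refed with serum-free medium containing TPCK-trypsin plus compound. Supernatant was collected 48 h post-infection and viral titre was read by hemagglutination assay.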

Influenza A virus [3] = assay: Antiviral activity against Influenza A virus (A/Viet Nam/1203/2004(H5N1)) in MDCK cells assessed as inhibition of viral replication after 48 hrs by hemagglutinination assay; assay type: functional, organism-based
MDCK = assay: Cytotoxicity against MDCK cells after 48 hrs by MTT assay; assay type: cell-based, Canis lupus familiaris; conditions: dog; method in brief: as §1
Influenza A virus [4] = assay: Antiviral activity against influenza A virus H1N1 A/HK/54/98 in MDCK cells assessed as inhibition of viral replication at 100 uM after 18 hrs by transmission electron microscopy; assay type: functional, organism-based
Method in brief: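 MDCK cells were infected with H1N1 at moi 2, then treated with compound at 100 µM, with DMSO controls. At 18 h post-infection, cells were fixed in 2.5% glutaraldehyde in 0.1 M cacodylate (pH 7.4), post-fixed in 1% osmium tetroxide, and embedded in epoxy. 100 nm sections were examined by TEM for surface virions.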

Influenza A virus [5] = assay: Antiviral activity against Influenza A virus (A/Viet Nam/1203/2004(H5N1)) in MDCK cells assessed as inhibition of viral replication at 100 uM after 18 hrs by transmission electron microscopy; assay type: functional, organism-based
Influenza A virus [6] = assay: Antiviral activity against Influenza A virus (A/Viet Nam/1203/2004(H5N1)) in MDCK cells assessed as inhibition of virus-induced cytopathic effect after 48 hrs by crystal violet staining; assay type: functional, organism-based
Influenza A virus [7] = assay: Antiviral activity against influenza A virus H1N1 A/HK/54/98 in MDCK cells assessed as inhibition of virus-induced cytopathic effect after 48 hrs by crystal violet staining; assay type: functional, organism-based
Method in brief: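 H1N1 A/HK/54/98 infected MDCK cells at moi 2, with compound over a range of concentrations; supernatant taken at 48 h. Serial 2-fold dilutions were adsorbed 1 h onto MDCK cells (2 × 10^4/well), then incubated 4 days in MEM with 1 µg/mL TPCK-trypsin. CPE was read by formaldehyde fixation and crystal violet staining; TCID50 by Reed-Muench. Three independent experiments.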

[8] = molecular target: Neuraminidase (Influenza A virus) (UniProt B4URF0); assay: Inhibition of influenza A virus H1N1 neuraminidase catalytic activity at 100 uM
Method in brief: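 Chemiluminescent NA-Star kit using H1N1 virus (TCID50 2 × 10^7/mL, diluted 5-fold) as enzyme source. Virus was preincubated with compound, in triplicate, 20 min at 37 °C. 1:1000-diluted substrate was then added for 30 min at room temperature, followed by accelerator and an immediate luminescence read.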

Mus musculus = assay: Toxicity in mouse assessed as survival up to 400 mg/kg; assay type: organism-based; parameters: dose 400 mg/kg; conditions: in vivo

Compound | Activity [1] [µM] | Activity (Influenza A virus [2]) | Activity (Influenza A virus [3]) | Activity (MDCK) [µM] | Activity (Influenza A virus [4]) | Activity (Influenza A virus [5]) | Activity (Influenza A virus [6]) | Activity (Influenza A virus [7]) | Activity [8] | Activity (Mus musculus)
Nc1nc(=O)c2cc(NCc3ccc(C(=O)NC(CCC(=O)O)C(=O)O)cc3)ccc2[nH]1 (centres undefined) | 0.9 | inactive | inactive | 1.2 |  |  |  |  |  | 
O=C(O)CCC(=O)CCC(=O)c1ccc2ccccc2c1 | 1.1 | inactive | inactive | 1 |  |  |  |  |  | 
CCOC(=O)C1=C[C@@H](OC(CC)CC)[C@H](NC(C)=O)[C@@H](N)C1 |  | Active | Active |  | Active | Active |  |  |  | 
Cc1cccc(OC(=O)Nc2ccc(C(=O)O)c(O)c2)c1 | 1 | inactive | inactive | 2.3 |  |  |  |  |  | 
O=C(/C=C/c1ccc(O)c(O)c1)NCC(=O)NC(Cc1ccccc1)C(=O)O (centres undefined) | 1.1 | inactive | inactive | 2.2 |  |  |  |  |  | 
O=C(O)CCC(=O)NCC1CCCC(CNC(=O)CCC(=O)O)C1 (centres undefined) | 0.9 | inactive | inactive | 1.3 |  |  |  |  |  | 
CNC(=N)Nc1ccc(C(=O)O)cc1.O=S(=O)(O)O | 0.7 | inactive | inactive |  |  |  |  |  |  | 
Nc1nc(O)c2cc(CSc3ccc(C(=O)NC(CCC(=O)O)C(=O)O)cc3)ccc2n1 (centres undefined) | 1.1 |  |  | 1.1 |  |  |  |  |  | 
O=C(Nc1ccn(C2CCC(COC(c3ccccc3)(c3ccccc3)c3ccccc3)O2)c(=O)n1)c1ccccc1 (centres undefined) | 0.8 | inactive | inactive |  |  |  |  |  |  | 
C[C@H](NC(=O)OCc1ccccc1)C(=O)N[C@@H](Cc1c[nH]c2ccccc12)C(=O)O (Cbz-Ala-Trp-OH) | 0.9 | inactive | inactive |  |  |  |  |  |  | 
CCOC(=O)C(O)C(=O)OCc1ccc2ccccc2n1 (centres undefined) | 1 | inactive | inactive | 1.4 |  |  |  |  |  | 
CC[C@H](C)[C@H](NC(=O)[C@H](C)NC(=O)OCc1ccccc1)C(=O)O (Cbz-Ala-Ile-OH) | 1 | inactive | inactive |  |  |  |  |  |  | 
O=C(O)C(Cc1ccc(O)cc1)c1ccc(C(Cc2ccc(O)cc2)C(=O)O)cc1 (centres undefined) | 0.1 | inactive | inactive |  |  |  |  |  |  | 
C/C(=C\C(=O)N1c2ccccc2CC1c1c[nH]c2ccccc12)C(=O)O (centres undefined) | 1 | inactive | inactive | 1.2 |  |  |  |  |  | 
Cc1nc(N)nc(O)c1CCCNc1ccc(/C=C/C(=O)CCl)cc1 | 1.1 | Active | Active | 2.2 | Active | Active | Dose-dependent effect | Dose-dependent effect | Active | Non-toxic
O=C(O[C@H](C(=O)O)[C@H](OC(=O)c1ccccc1)C(=O)O)c1ccccc1 | 1.1 | inactive | inactive | 0.7 |  |  |  |  |  | 
Cc1nc(Nc2ccccc2)sc1C(=O)CC(=O)C(=O)NC1C2CC3CC(C2)CC1C3 (centres undefined) | 1.1 | inactive | inactive | 1.5 |  |  |  |  |  | 
CCOC(=O)CNC(=O)CCC(NS(=O)(=O)c1ccc(C)cc1)C(=O)O (centres undefined) | 0.8 | inactive | inactive |  |  |  |  |  |  | 
O=C(O)CCCCCNC(=O)OCc1ccccc1 | 0.9 | inactive | inactive | 1.5 |  |  |  |  |  | 
Cc1ccccc1OC(=O)Nc1ccc(C(=O)O)c(O)c1 | 0.9 | inactive | inactive | 1.7 |  |  |  |  |  | 
Nc1nc(=O)c2cc(CSc3ccc(C(=O)NC(CCC(=O)O)C(=O)O)cc3)ccc2[nH]1 (centres undefined) |  | inactive | inactive |  |  |  |  |  |  | 
O=C(O)c1ccccc1C(=O)Nc1cc2c(cc1Br)-c1ccccc1C2=O | 10 | inactive | inactive | 1.1 |  |  |  |  |  | 
